For data set [1] the following is noted: administered with food compared to a fasted state; cited from earlier work.
Data set [2] is classed as in vivo, human. The following applies: for AUC(0-inf): AUC0–∞,obs; for Tmax: median [range]. The gist of the method:
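Sixteen advanced solid tumour patients were enrolled. Each received a single oral 200 mg tablet after an overnight fast, either with ~240 mL water or directly after a ~950 kcal high-fat breakfast eaten within 30 min. No food was given for 4 h. Order was randomized, with a 7-day washout. Plasma was sampled predose and 0.5–48 h and measured by LC–MS/MS (detection limit 1 nM). Parameters were derived by non-compartmental analysis, with adjusted geometric mean ratios and 90% CI.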

Data set [3] is classed as in vivo, human. The settings on record: single 200 mg dose; for AUC(0-inf) / Cmax / half-life: human, plasma, oral, 200 mg; for AUC(0-inf): AUC0–∞,obs; for AUC(0-inf) / Cmax: adjusted geometric mean; for half-life: t½, geometric mean [coefficient of variation (%)]. The gist of the method:
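Sixteen advanced solid tumour patients, fasted overnight and for 4 h post-dose, received 200 mg as an intact tablet or as the uncrushed tablet shaken to full dispersion in 20 mL of sucralose 4 mg/mL, menthol 2 mg/mL and benzoic acid 1 mg/mL, undiluted. Order was randomized, with a 7-day washout. Plasma was sampled predose to 48 h by LC–MS/MS. Analysis was non-compartmental, with adjusted geometric mean ratios and 90% CI.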

The conditions of data set [4]: single dose, primarily Caucasian subjects, fasted state; cited from earlier work.
The mark [5] stands for this setting: single 200 mg tablet, fed versus fasted.

Read-outs that look alike come from different tables or passages of the source.

On to `C[C@]12CC[C@H](O)CC1=CC[C@@H]1[C@@H]2CC[C@]2(C)C(c3cccnc3)=CC[C@@H]12` [abiraterone], for which the “increase in the area under the plasma concentration–time curve (AUC)” value in data set [1] was 1000%.

With `COc1cc(C(=O)NC2CCN(C)CC2)c(F)cc1Nc1ncc(C(F)(F)F)c(Oc2cccc3c2C(=O)N(C)C3)n1` [BI 853520], in data set [2] (fasted, single 200 mg tablet, geometric mean [coefficient of variation (%)], n=15), the t½ is on record as 18.0 (22.6) h. This compound also yielded a Cmax in data set [2] (fed, single 200 mg tablet, plasma, adjusted geometric mean) of 1640 nM. For the same compound, in data set [2] (human, plasma, oral, 200 mg), the Cmax was 1870 nM and the half-life was 18 h. The AUC(0-inf) in data set [2] (human, plasma, oral, 200 mg, fasted, single 200 mg tablet, adjusted geometric mean) amounted to 39.9 µM·h. For the same compound, in data set [2] (human, plasma, oral, 200 mg, fed, single 200 mg tablet, adjusted geometric mean), the AUC(0-inf) was found to be 39.2 µM·h. The Tmax in data set [2] (human, plasma, oral, 200 mg, fasted, single 200 mg tablet, n=15) is 3 h. Moreover, the Tmax in data set [2] (human, plasma, oral, 200 mg, fed (high-calorie meal), single 200 mg tablet, n=15) amounted to 4 h. Moreover, in data set [2] (single 200 mg tablet), the “tmax and t½ after a high-calorie meal compared with fasted patients” value is given as “not different”. Also, in data set [2] (setting [5]), the “AUC0-tz adjusted GMR (90% CI) [fed/fasted]” value was 92.46 (74.24–115.16) %, the “AUC0–∞,obs adjusted GMR (90% CI) [fed/fasted]” value is reported as 98.17 (78.53–122.74) % and the “Cmax adjusted GMR (90% CI) [fed/fasted]” value was 87.34 (71.04–107.38) %. In data set [3] (liquid dispersion, fasted), this compound had an AUC(0-inf) of 31.5 µM·h, a Cmax of 1610 nM and a half-life of 18.4 h. In data set [3] (tablet, fasted), this compound had an AUC(0-inf) of 32 µM·h, a Cmax of 1720 nM and a half-life of 19.5 h. Further, in data set [3] (fasted), the “AUC0-tz adjusted GMR (90% CI) [tablet/liquid]” value is 99.98 (92.28–108.33) %, the “AUC0–∞,obs adjusted GMR (90% CI) [tablet/liquid]” value is reported as 101.65 (93.57–110.42) % and the “Cmax adjusted GMR (90% CI) [tablet/liquid]” value is 107.15 (98.79–116.22) %. For the same compound, the “tmax and t½, effect of dispersing in a liquid” value in data set [3] (liquid dispersion vs tablet) was “not affected”. In addition, the “observed terminal half-life (t½)” value in data set [4] is 19 h.

The record behind these values is publication PMC6407750 (Targeted Oncology, 2019).
